# E coli WT exp: growth inhibitors of wild-type E. coli, primary screen, strain BW25113, expanded library, OD600; OD600 absorbance; growth inhibition, % at 100 µM; 98,000 tested, 0.15% active;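 active means growth inhibition above about 50% at one test dose, limit read from the data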;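 further: growth measured after 20 h incubation at 37 °C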
# M1 ag: M1 muscarinic receptor agonists, primary screen, CHO-M1 cells, Fluo-4 calcium, agonist mode; Muscarinic acetylcholine receptor M1; Fluo-4 calcium fluorescence; active compounds read high; B-score at 10 µM; 64,000 tested, 3% active;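 active means fluorescence rise, raw or as B-score row- and column-corrected plate score, outside the 99.7% band of its plate's samples, either direction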
# M1 antagonist: antagonists of rat M1 muscarinic receptor | CHO-M1 cells, Fluo-4 calcium, ACh EC80 antagonist mode; active compounds read low | B-score at 10 µM | 64,000 tested, 3.4% active;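 active means calcium fluorescence response, raw or row-and-column corrected B-score, differing from the plate sample mean either way at a set confidence level, mostly lower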
# Hsp90 inh: tumor Hsp90 inhibitors, primary screen, cell lysate, fluorescence polarization, NCI-N417 lysate. Heat shock protein HSP 90-alpha (Homo sapiens), P07900. AID 429, 2006. inhibition, % at 30 µM. Cy3B-geldanamycin FP displacement. 64,000 tested, 0.35% active;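 active means inhibition above 50%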;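 further: 0% = tracer plus lysate wells and 100% = tracer alone without lysate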
# tolC growth inh: growth inhibitors of E. coli tolC mutant, primary screen, strain BW25113 ΔtolC::kan, 384-well; 65,000 tested, 2.2% active; growth inhibition, % at 10 µM (by protocol); AID 573, 2007; OD615;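 active means growth inhibition at or above a cutoff equal to the mean over every tested compound plus 3 SD, cut at about 60% in these data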;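 further: growth measured after 20 h incubation at 37 °C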
#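 signal = optical density read at 615 nm | test system = E. coli ΔtolC::kan strain BW25113 | timing = 20 h compound exposure of bacteria at 37 °C | buffer or medium = LB medium plus 50 µg/mL kanamycin | compound dosing = 10 µM final, single dose | evaluation = % inhibition of E. coli growth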
# BAP1 block: inhibitors of BAP1 deubiquitinase, primary screen, biochemical, Ub-AMC fluorescence, kinetic; calls only at 20 µM; recombinant BAP1, Ub-AMC hydrolysis fluorescence kinetic; active compounds read low; AID 436, 2006; 72,000 tested, 0.48% active;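 active means activity remaining at or below 50% of control, provided the compound also passes the data quality filters; inactive means the rest, including low values that fail the filters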;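 further: 100% = DMSO wells rate and 0% = substrate alone blank rate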
# Target sequence (Q92560 whole entry, looked up): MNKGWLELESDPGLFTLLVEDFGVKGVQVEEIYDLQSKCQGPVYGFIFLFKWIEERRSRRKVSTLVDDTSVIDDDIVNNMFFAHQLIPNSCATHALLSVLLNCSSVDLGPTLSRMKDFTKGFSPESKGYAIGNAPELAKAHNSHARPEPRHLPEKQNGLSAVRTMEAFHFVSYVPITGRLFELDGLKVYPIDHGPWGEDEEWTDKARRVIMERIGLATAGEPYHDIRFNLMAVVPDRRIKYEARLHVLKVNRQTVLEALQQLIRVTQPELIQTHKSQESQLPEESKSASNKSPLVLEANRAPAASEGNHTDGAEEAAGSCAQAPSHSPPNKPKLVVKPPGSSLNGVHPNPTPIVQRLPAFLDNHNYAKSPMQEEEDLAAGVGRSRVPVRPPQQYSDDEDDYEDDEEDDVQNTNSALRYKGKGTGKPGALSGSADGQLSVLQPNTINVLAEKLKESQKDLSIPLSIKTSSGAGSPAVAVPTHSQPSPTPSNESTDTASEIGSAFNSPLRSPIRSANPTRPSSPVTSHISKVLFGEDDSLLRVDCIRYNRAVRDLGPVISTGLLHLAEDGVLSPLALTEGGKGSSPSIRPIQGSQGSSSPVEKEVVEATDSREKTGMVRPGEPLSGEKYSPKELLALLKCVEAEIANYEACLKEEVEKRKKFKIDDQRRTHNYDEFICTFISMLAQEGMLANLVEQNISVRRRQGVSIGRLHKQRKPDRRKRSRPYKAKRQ
# Starred values were filed as active, the others as inactive; i = inactive; / = no result shown. Sampled rows, rich in hits. Any-hit rate of the full collection: about 5.1%.
SMILES,E coli WT exp,M1 ag,M1 antagonist,Hsp90 inh,tolC growth inh,BAP1 block
CCCCCc1cc(O)c2c(C)cc(=O)oc2c1,-3,0.44,-2,0,86*,i
c1ccc(CCc2ccccc2-c2nc(-c3cccnc3)no2)cc1,-12,-0.087,0.39,-9,73*,/
N#CC1=C(N)NC(SCc2ccccc2)=C(C#N)C12CCCCC2,16,0.72,-1.4,-7,62*,i
CC(=O)N=c1c(C#N)cc2c(=O)n3cccc(C)c3nc2n1CC(C)C,/,13*,0.017,-2,9,i
CC1=C(C(=O)Nc2ccccc2Cl)C(c2ccccc2Cl)NC(=S)N1 (stereo not given),/,/,/,/,/,i
O=S(=O)(c1ccc(OCC(O)CN2CCN(c3ccccc3)CC2)cc1)N1CCOCC1 (stereo not given),-4,-0.3,-0.55,0,-16,i
N#C/C(=C\c1cccs1)Sc1nc2ccccc2s1,-21,-1.6,0.15,-28,70*,i
N#CC1=C2SCN(c3ccccc3)CN2C(=O)CC1c1c(Cl)cccc1Cl (stereo not given),5,0.54,-0.073,-3,9,i
COc1ccc(OC(=O)c2cccc([N+](=O)[O-])c2)c(C(C)=O)c1,/,/,/,/,/,i
Cc1ccc(-c2noc(CCC(=O)NCCc3ccccc3Cl)n2)cc1,-1,-0.23,0.88,-2,9,i
O=C(Nc1cc(Cl)ccc1O)c1cnn2c1NC(c1cccs1)CC2C(F)(F)F (stereo not given),/,/,/,/,/,i
O=C(CCNc1cc(Cl)cc(Cl)c1)c1ccco1,27,-0.39,0,2,85*,i
O=C(Nc1ccccc1Cl)c1c(Br)sc2c1CCCC2,/,/,/,/,/,i
CN1CC=C2C(C#N)=C(N)C(C#N)(C#N)[C@H](c3ccoc3)[C@H]2C1,-1,/,/,/,/,/
CC(C)n1c(C(=O)OCC(=O)NCc2ccc3c(c2)OCO3)cc2occc21,4,0.26,-0.0044,4,64*,i
COc1cccc(-c2nc(NCCN3CCOCC3)c3ccccc3n2)c1O,-3,7.4,-1.9,0,21,i
NC(N)=N/N=C/c1ccc(OCc2ccc(Cl)cc2)cc1,100*,/,/,/,/,/
N#Cc1c(NC(=O)CSc2ncn(-c3ccccc3)n2)sc2c1CCCC2,-6,0.098,0.97,-3,45,/
Cc1ccc2c(c1)[nH]c1c(N3CCN(Cc4ccc5c(c4)OCO5)CC3)ncnc12,/,3.4*,-2,-7,47,/
O=C(c1ccccc1)c1cccc(N2C(=O)c3ccc([N+](=O)[O-])cc3C2=O)c1,/,/,/,/,/,i
CCCn1c(=O)c(C(=O)Nc2c(C)n(C)n(-c3ccccc3)c2=O)c(O)c2ccccc21,/,-0.013,-11*,-2,-3,i
O=C(CSc1nnc(CN2CCOCC2)n1-c1ccccc1)N1CCc2ccccc21,-3,0.17,-0.44,-10,-6,i
O=C(c1noc2c1CCc1ccccc1-2)N1CCc2ccccc2C1,-8,/,/,-4,87*,i
CCn1c(SCC(=O)N2c3ccccc3Sc3ccccc32)nnc1-c1ccco1,-11,-0.084,-2,3,32,i
Cc1cc2c(=O)oc(-c3ccc(C(C)(C)C)cc3)nc2s1,/,/,/,/,/,i
SMILES,E coli WT exp,M1 ag,M1 antagonist,Hsp90 inh,tolC growth inh,BAP1 block
CCN1CCN(c2cc(C)c3cc(NC(=O)c4ccc(OC)c(OC)c4)ccc3n2)CC1,-9,/,/,/,/,/
CC1(C)CCC2=C(O1)c1ccccc1C(=O)C2=O,/,/,/,89*,/,i
Cn1nc(-c2ccc(N3CCOCC3)c(NC(=O)COc3ccccc3)c2)c2ccccc2c1=O,/,1.5,-1,2,65*,i
Cc1ccc(S(=O)(=O)Nc2cc(S(=O)(=O)c3ccc(Cl)cc3)c(O)c3ccccc23)cc1,/,/,/,/,/,i
Cn1cccc1Cc1nnc(SCC(=O)Nc2ccc(Cl)cc2)n1-c1ccc(F)cc1,-8,0.065,-0.51,-3,71*,i
CCCCN(CCCNC(=O)CN1C(=O)COc2ccccc21)c1ccccc1,1,-0.24,-0.21,/,61*,/
O=C(c1ccc2nc(-c3ccco3)c(-c3ccco3)nc2c1)N1CCN(c2ccccc2)CC1,-13,5.7*,-1.2,-3,43,/
O=C(c1ccco1)N1CCN(C(c2ccccc2Cl)c2nnnn2Cc2ccco2)CC1 (stereo not given),2,12*,-0.63,-2,4,i
CCOC(=O)C1=C(C)OC(N)=C(C(=O)OCC)C1c1cccnc1 (stereo not given),1,-0.15,-0.44,72*,4,i
CC(C)c1nnc(NC(=O)c2c(O)c3cccc4c3n(c2=O)CC4)s1,/,-1.3,0.016,0,100*,/
N#Cc1nc(COc2cccc(Cl)c2)oc1N1CCN(c2ccccc2)CC1,-17,-0.9,-0.66,-6,/,i
Cc1cccc(C(=O)Nc2ccc(-c3nc4ccccc4[nH]3)cc2)c1,/,/,/,/,/,i
CC(C)(C)OC(=O)N1CCC[C@H]1c1nnc(SCc2ccccc2Cl)o1,2,-1.7,0.0047,2,36,i
COc1cccc(-c2cc(C(=O)Nc3cc(OC)c(OC)c(OC)c3)no2)c1,-14,2.4*,-1.2,-1,13,i
O=C1CN(C(=O)c2ccc(Br)o2)C(c2ccccc2)c2cc(Cl)ccc2N1 (stereo not given),-6,0.32,0.0057,-3,85*,i
CCOC(=O)c1ccc(NC(=O)C2CC(=O)N(C)C(=Nc3ccccc3OC)S2)cc1 (stereo not given),/,/,/,/,/,i
N#Cc1c(N=Cc2cc(Br)ccc2O)sc2c1CCCC2,/,/,/,/,/,i
COC(=O)C1=C(C(=O)OC)SC2(S1)C(C(=O)OC)=C(C(=O)OC)SC1=C2c2cc(C)c(C)cc2NC1(C)C,/,/,/,/,/,i
CC(C)CN1C(=O)NC(NC(=O)c2ccco2)(C(F)(F)F)C1=O (stereo not given),5,-0.019,0.0041,94*,-26,i
O=c1oc2c3c4c(cc2c(C(F)(F)F)c1CCBr)CCCN4CCC3,/,/,/,/,/,i
COc1cc(NC(=O)CSc2nccc(C)n2)c(C(=O)O)cc1OC,-1,-0.6,1.2*,2,-12,i
Cc1cc(NC(=O)CSc2nc3sc4c(c3c(=O)n2C)CCCC4)no1,1,-0.23,-0.4,-2,-8,/
COC(=O)C(C#N)c1nc2ccccc2nc1N1CCCC1 (stereo not given),-3,-0.018,0.7,-4,20,i
O=C(Oc1ccc(C(=S)N2CCCCC2)cc1)c1ccc(Cl)cc1,/,/,/,/,/,i
CC1CCN(c2nc3c(c(=O)n(C)c(=O)n3C)n2Cc2cccc(F)c2)CC1,/,/,/,/,/,i
SMILES,E coli WT exp,M1 ag,M1 antagonist,Hsp90 inh,tolC growth inh,BAP1 block
CS(=O)(=O)N1CCc2cc(-c3csc(NC(=O)Cc4cccs4)n3)ccc21,-14,-0.011,0.24,-7,62*,i
O=C(Nc1ccccc1Cl)c1cc(S(=O)(=O)N2CCCCC2)ccc1N1CCOCC1,-2,/,/,/,/,/
Cc1noc(C)c1C(=O)OCC(=O)NC(c1ccccc1)c1ccccc1,-7,/,/,/,/,/
CCCCOc1ccc(S(=O)(=O)Nc2cc(OC)ccc2OC)cc1,-9,-0.47,-0.67,4,70*,i
CC1CCCc2sc3nc(NCc4ccco4)n4ncnc4c3c21 (stereo not given),-11,-0.96,-0.3,-6,81*,i
Cc1ccc(C)c(SCC(=O)Nc2nnc(-c3ccccc3)o2)c1,-7,17*,0.0013,-1,100*,i
Cc1ccc(S(=O)(=O)Nc2ccc3oc(=O)sc3c2)c(C)c1,8,-0.56,-0.69,56*,26,i
c1ccc2c(c1)Cc1cc(CN3CCOCC3)ccc1-2,3,-2,-0.86,-6,10,i

# Screens deposited in PubChem BioAssay by several laboratories.
